Experimental findings from ChEMBL document CHEMBL5149991 (J Med Chem, 2021) are described below.

SMILES strings stand for the structures.

The target of assay [1] is Histamine H3 receptor (Homo sapiens, UniProt Q9Y5N1). Nature of the assay: Displacement of [3H]UR-PI294 from human histamine H3 receptor stably expressed in baculovirus infected Sf9 cell membrane co-expressing G-alphai2 and G-beta1gamma2 incubated for 60 mins by scintillation counting analysis. In kind it is cell membranes. In a few lines:
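hH3R + Gαi2 + Gβ1γ2 expressed in Sf9 membranes. […] Mean ± SEM from N independent experiments in triplicate.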

Assay [2] concerns the target Histamine H4 receptor (Homo sapiens, UniProt Q9H3N8).
For assay [3], the target named is Histamine H2 receptor (Homo sapiens, UniProt P25021). Nature of the assay: Displacement of [3H]UR-DE257 from human histamine H2 receptor stably expressed in baculovirus infected Sf9 cell membrane co-expressing RG-Salpha S incubated for 60 mins by scintillation counting analysis. In kind it is cell membranes.
In assay [4] the target is Histamine H1 receptor (Homo sapiens, UniProt P35367).
Sequence of Histamine H1 receptor (P35367 whole entry): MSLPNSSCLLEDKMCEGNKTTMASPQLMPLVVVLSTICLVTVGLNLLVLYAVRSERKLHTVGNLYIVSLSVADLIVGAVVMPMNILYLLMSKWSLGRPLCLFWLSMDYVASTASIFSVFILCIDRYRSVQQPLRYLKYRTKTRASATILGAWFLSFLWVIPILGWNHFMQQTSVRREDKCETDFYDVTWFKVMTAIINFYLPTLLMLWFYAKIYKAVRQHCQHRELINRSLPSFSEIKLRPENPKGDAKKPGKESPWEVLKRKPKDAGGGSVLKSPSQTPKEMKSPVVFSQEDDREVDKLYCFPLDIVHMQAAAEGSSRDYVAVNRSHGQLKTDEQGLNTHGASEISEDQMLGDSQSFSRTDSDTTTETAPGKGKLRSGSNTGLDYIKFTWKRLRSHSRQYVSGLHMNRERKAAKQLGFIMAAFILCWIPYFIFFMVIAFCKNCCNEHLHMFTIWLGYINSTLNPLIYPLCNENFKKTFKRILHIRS

Sequence of Histamine H3 receptor (Q9Y5N1 whole entry): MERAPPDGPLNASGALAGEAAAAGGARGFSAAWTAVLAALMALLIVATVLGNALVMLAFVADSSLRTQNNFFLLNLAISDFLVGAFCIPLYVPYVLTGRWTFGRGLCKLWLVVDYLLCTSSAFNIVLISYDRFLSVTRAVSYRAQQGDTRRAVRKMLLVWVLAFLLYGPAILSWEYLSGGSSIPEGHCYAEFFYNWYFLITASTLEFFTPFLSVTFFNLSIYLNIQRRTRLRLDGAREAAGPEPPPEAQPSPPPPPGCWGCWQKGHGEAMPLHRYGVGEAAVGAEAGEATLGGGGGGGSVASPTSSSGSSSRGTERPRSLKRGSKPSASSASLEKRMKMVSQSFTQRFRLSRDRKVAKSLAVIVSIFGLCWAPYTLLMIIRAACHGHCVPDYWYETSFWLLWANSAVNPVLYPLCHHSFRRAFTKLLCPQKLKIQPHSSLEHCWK
Sequence of Histamine H4 receptor (Q9H3N8 whole entry): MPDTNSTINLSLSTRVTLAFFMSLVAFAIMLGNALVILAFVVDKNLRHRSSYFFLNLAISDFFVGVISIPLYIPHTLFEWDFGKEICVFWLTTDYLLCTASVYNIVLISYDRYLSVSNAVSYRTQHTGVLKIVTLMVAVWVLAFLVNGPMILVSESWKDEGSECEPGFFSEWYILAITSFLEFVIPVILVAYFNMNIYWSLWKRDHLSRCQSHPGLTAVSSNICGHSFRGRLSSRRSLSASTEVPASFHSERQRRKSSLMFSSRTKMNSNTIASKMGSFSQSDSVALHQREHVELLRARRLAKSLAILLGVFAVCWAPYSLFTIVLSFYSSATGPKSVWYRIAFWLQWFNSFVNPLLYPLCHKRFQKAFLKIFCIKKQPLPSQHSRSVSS
Sequence of Histamine H2 receptor (P25021 whole entry): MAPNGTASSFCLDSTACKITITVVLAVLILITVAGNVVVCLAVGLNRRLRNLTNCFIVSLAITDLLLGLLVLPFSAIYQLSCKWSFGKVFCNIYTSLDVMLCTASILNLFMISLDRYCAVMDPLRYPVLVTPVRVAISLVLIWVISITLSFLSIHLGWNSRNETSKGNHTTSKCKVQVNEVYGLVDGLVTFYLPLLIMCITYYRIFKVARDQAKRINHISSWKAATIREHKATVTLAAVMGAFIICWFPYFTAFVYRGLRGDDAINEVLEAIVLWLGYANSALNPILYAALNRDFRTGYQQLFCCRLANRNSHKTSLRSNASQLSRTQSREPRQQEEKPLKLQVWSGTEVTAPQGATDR

On to `C[C@@H](NC(=O)/N=C(\N)NCCCn1cc(CN(C)C)nn1)c1ccccc1`, for which the Ki was 10200 nM in assay [1], greater than 10000 nM in assay [2], 4470 nM in assay [3] and greater than 10000 nM in assay [4]. The figures for the Kd in assay [2] and in assay [4] were 16 nM and 4.5 nM, respectively.

On to `Cc1nc(N)sc1-c1cccc(N/C(N)=N/C(=O)NCCCCCCNC(=O)/N=C(\N)Nc2cccc(-c3sc(N)nc3C)c2)c1`, for which the inhibition constant (Ki) in assay [1] is 708 nM; in assay [2], 2340 nM; in assay [3], 380 nM; in assay [4], 1450 nM. The figures for the dissociation constant (Kd) in assay [2] and in assay [4] were 16 nM and 4.5 nM, respectively.

For the molecule `NCCCCCCCCNC(=O)/N=C(\N)NCCCc1nnc(N)s1`, the inhibition constant Ki in assay [1] was greater than 10000 nM; in assay [2], greater than 10000 nM; in assay [3], 33.1 nM; in assay [4], 525 nM. The results for the dissociation constant Kd in assay [2] and in assay [4] were 16 nM and 4.5 nM, respectively.

For `Cc1nc(N)oc1CCCN/C(N)=N/C(=O)NCc1ccccc1`, the inhibitory constant (Ki) in assay [1] was greater than 10000 nM; in assay [2] it was greater than 10000 nM; in assay [3], 389 nM; in assay [4], 8910 nM. The values for the Kd in assay [2] and in assay [4] were 16 nM and 4.5 nM, respectively.

Turning to `C[C@@H](NC(=O)/N=C(\N)NCCCc1c[nH]cn1)c1ccccc1`, the Ki in assay [1] was 1.7 nM; in assay [2], 8.51 nM; in assay [3], 6.17 nM; in assay [4], 3980 nM. Besides, the dissociation constant (Kd) in assay [2] is 16 nM; in assay [4] it was 4.5 nM.

Regarding `Cc1ccc(CC(C)CNC(=O)/N=C(\N)Nc2cccc(-c3sc(N)nc3C)c2)cc1` (stereo not drawn), the Ki is 12900 nM in assay [1], 7410 nM in assay [2], 234 nM in assay [3] and 5250 nM in assay [4]. For the same molecule, the figures for the dissociation constant Kd in assay [2] and in assay [4] were 16 nM and 4.5 nM, respectively.

Take `Cc1nc(N)sc1-c1ccc(N/C(N)=N/C(=O)NCC(C)C2CCCCC2)cc1` (stereo not drawn): the Ki is 5620 nM in assay [1], 7760 nM in assay [2], 309 nM in assay [3] and 2880 nM in assay [4]. Moreover, the Kd in assay [2] amounted to 16 nM; in assay [4], 4.5 nM.

With `Cc1nnc(CCCN/C(N)=N/C(=O)NCCCCCCCCN)s1`, the Ki is 11700 nM in assay [1], greater than 10000 nM in assay [2], 1820 nM in assay [3] and 309 nM in assay [4]. Also, the Kd in assay [2] came out at 16 nM; in assay [4], 4.5 nM.

For `Cc1nnc(CCCN/C(N)=N/C(=O)NCc2ccccc2)s1`, the inhibition constant Ki in assay [1] is greater than 10000 nM; in assay [2], greater than 10000 nM; in assay [3] it was 5620 nM; in assay [4] it was 10700 nM. Also, the equilibrium dissociation constant (Kd) turned out to be 16 nM in assay [2] and 4.5 nM in assay [4].

Consider `N/C(=N\C(=O)NCCCCCCCCNC(=O)/N=C(\N)NCCCc1nnc(N)s1)NCCCc1nnc(N)s1`, for which the inhibitory constant (Ki) is 6920 nM in assay [1], 8910 nM in assay [2], 4.79 nM in assay [3] and 1820 nM in assay [4]. Also, the dissociation constant Kd was found to be 16 nM in assay [2] and 4.5 nM in assay [4].

Take `Cc1nc(N)sc1-c1cccc(N/C(N)=N/C(=O)NCC(C)CCCc2ccccc2)c1` (stereo not drawn): the Ki was 10700 nM in assay [1], 7080 nM in assay [2], 234 nM in assay [3] and 13200 nM in assay [4]. Also, the values for the dissociation constant Kd in assay [2] and in assay [4] were 16 nM and 4.5 nM, respectively.

Take `Cc1nc(N)sc1-c1cccc(N/C(N)=N/C(=O)NCc2ccccc2)c1`: the inhibition constant (Ki) was greater than 10000 nM in assay [1], greater than 10000 nM in assay [2], 302 nM in assay [3] and 7240 nM in assay [4]. In addition, the figures for the Kd in assay [2] and in assay [4] were 16 nM and 4.5 nM, respectively.

Consider `Cc1ccc(CC(C)CNC(=O)/N=C(\N)NCCCc2nnc(N)o2)cc1` (stereo not drawn), for which the inhibition constant (Ki) in assay [1] is 9120 nM; in assay [2], greater than 10000 nM; in assay [3], 676 nM; in assay [4], 2690 nM. The Kd in assay [2] turned out to be 16 nM; in assay [4], 4.5 nM.
